Test results taken from ChEMBL document CHEMBL1133462, “Discovery of novel and potent retinoic acid receptor alpha agonists: syntheses and evaluation of benzofuranyl-pyrrole and benzothiophenyl-pyrrole derivatives” (2000).

What was measured:
[1] = biological target: T1, Retinoic acid receptor gamma (Homo sapiens) (UniProt P13631); assay: Relative transcriptional activation in COS cells expressing Retinoic acid receptor gamma compared to ATRA; format: functional, cell-based
T1 sequence (whole entry): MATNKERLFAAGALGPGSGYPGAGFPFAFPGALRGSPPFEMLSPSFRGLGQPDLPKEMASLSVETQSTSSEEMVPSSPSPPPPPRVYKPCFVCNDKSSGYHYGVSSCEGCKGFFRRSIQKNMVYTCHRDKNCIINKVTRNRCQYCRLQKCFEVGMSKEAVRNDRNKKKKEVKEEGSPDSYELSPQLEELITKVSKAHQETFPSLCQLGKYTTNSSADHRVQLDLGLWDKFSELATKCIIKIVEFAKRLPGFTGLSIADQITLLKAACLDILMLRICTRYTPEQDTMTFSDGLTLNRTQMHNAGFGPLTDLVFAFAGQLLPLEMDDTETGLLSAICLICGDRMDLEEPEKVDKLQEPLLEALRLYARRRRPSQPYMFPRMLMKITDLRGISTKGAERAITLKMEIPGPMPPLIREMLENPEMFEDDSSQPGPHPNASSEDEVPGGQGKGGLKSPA
How it was run: (§1)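 COS-1 cells were lipofected with receptor and reporter vectors. After 4 h the medium was changed to DMEM/10% FBS for a further 20 h, then cells were reseeded at 3 × 10⁴/well. After 6 h, compounds were added in log dilutions from 3.0 × 10^-6 to 1.0 × 10^-10 M, in duplicate, for 48 h. Supernatant PLAP activity was measured. EC30 (concentration giving 30% of maximal response) was normalized to ATRA EC30. Values averaged from at least two experiments.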

[2] = biological target: T2, Retinoic acid receptor alpha (Homo sapiens) (UniProt P10276); assay: Relative transcriptional activation in COS cells expressing Retinoic acid receptor alpha compared to ATRA; format: functional, cell-based; how it was run: as §1
T2 sequence (whole entry): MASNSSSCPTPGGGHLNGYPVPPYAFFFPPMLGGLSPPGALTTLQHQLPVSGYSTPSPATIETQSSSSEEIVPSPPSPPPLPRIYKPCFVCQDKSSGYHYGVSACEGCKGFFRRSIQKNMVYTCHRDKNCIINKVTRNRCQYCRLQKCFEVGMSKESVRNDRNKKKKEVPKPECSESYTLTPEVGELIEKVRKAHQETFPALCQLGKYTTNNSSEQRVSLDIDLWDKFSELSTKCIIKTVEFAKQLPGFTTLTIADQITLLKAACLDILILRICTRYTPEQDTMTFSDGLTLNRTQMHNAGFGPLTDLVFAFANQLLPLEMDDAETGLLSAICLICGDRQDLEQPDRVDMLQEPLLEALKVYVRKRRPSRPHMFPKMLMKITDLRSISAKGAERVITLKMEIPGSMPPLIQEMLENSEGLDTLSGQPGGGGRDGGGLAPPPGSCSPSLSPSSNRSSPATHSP

[3] = biological target: T2, Retinoic acid receptor alpha (Homo sapiens); assay: Inhibition of [3H]-ATRA binding to Retinoic acid receptor alpha (RAR-alpha)
How it was run: (§2)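 Competitive binding of [³H]ATRA to individual RAR subtypes. Each IC50 was divided by the ATRA IC50 to give a relative IC50. Reported as mean ± SEM, averaged from at least two experiments.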

[4] = Inhibition of LPS-induced mouse B-lymphocyte proliferation (Mean of IC50/ATRA IC50); format: functional
How it was run: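 BALB/c splenocytes at 1.2 × 10⁵ cells/well in RPMI-1640 with 50 µM 2-mercaptoethanol, 10% FBS and 5 µg/mL E. coli LPS. Compounds were tested in log dilutions from 1.0 × 10^-6 to 1.0 × 10^-12 M final, in triplicate, for 3 days at 37 °C and 5% CO₂. IC50 was fitted by nonlinear regression and divided by the ATRA IC50. Reported as mean ± SEM of triplicates.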

[5] = biological target: T3, Retinoic acid receptor beta (Homo sapiens) (UniProt P10826); assay: Relative transcriptional activation in COS cells expressing Retinoic acid receptor beta compared to ATRA; format: functional, cell-based; how it was run: as §1
T3 sequence (whole entry): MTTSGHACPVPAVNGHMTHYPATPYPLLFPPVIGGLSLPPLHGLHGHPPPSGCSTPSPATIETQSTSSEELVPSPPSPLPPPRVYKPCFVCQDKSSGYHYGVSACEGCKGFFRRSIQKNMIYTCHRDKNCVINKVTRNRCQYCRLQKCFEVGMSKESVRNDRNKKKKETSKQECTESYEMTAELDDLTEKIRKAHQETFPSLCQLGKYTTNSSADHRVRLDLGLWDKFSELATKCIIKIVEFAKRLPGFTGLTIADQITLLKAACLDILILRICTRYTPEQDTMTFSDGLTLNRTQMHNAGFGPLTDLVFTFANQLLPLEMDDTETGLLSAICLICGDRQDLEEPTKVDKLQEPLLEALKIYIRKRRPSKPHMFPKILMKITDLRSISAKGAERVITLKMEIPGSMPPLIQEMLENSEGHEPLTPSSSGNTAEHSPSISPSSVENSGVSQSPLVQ

[6] = biological target: T3, Retinoic acid receptor beta (Homo sapiens); assay: Inhibition of [3H]ATRA binding to Retinoic acid receptor beta (RAR-beta); how it was run: as §2

Relative EC30 [1] [nM] | Relative EC30 [2] [nM] | Relative IC50 [3] [nM] | Relative EC30 [5] [nM] | Relative IC50 [6] [nM] | SMILES | Relative IC50 [4]
3700 | 6 | 15 | 730 | – | COc1ccc(C)c2oc(-c3ccc(-c4ccc(C(=O)O)cc4)[nH]3)cc12 | 4.7
110 | 0.29 | 1.9 | 8.5 | 500 | O=C(O)c1ccc(-c2ccc(-c3cc4c(C(F)(F)F)ccc(F)c4o3)[nH]2)cc1 | 0.37
2000 | 3.1 | 12 | 160 | – | Cc1ccc2cc(-c3ccc(-c4ccc(C(=O)O)cc4)[nH]3)oc2c1C | 2.4

The remaining lines, values behind:

SMILES | Relative EC30 [1] [nM] | Relative EC30 [2] [nM] | Relative IC50 [3] [nM] | Relative EC30 [5] [nM] | Relative IC50 [6] [nM] | Relative IC50 [4]
Cc1cccc2cc(-c3ccc(-c4ccc(C(=O)O)cc4)[nH]3)oc12 | 1000 | 0.8 | 1.6 | 92 | – | 0.98
Cc1ccc(C)c2oc(-c3ccc(-c4ccc(C(=O)O)cc4)[nH]3)cc12 | 240 | 0.37 | 1.4 | 25 | 490 | 0.76
Cc1cc(C)c2oc(-c3ccc(-c4ccc(C(=O)O)cc4)[nH]3)cc2c1C | 480 | 2 | 9.4 | 200 | – | 2.2
Cc1ccc(C)c2sc(-c3ccc(-c4ccc(C(=O)O)cc4)[nH]3)cc12 | 840 | 1.3 | 6.1 | 130 | – | 0.75
Cc1cc(C)c2oc(-c3ccc(-c4ccc(C(=O)O)cc4)[nH]3)cc2c1 | 890 | 1 | 16 | 380 | – | 1.2
O=C(O)c1ccc(-c2ccc(-c3cc4c(Cl)ccc(Cl)c4o3)[nH]2)cc1 | 820 | 0.7 | 1.5 | 110 | 690 | 1.3
Cc1cc(C)c2sc(-c3ccc(-c4ccc(C(=O)O)cc4)[nH]3)cc2c1 | 2900 | 2.4 | 62 | 1300 | – | 3.6
